pIC50: −log10 of the molar value. Calls of active or inactive are those of the source. No cut-off for these calls is given here.

In series [1] the test system is NCI-H1975. The series is described as follows: Ratio of gefitinib IC50 to compound IC50 for human NCI-H1975 cells. The class given is functional.
The target of series [2] is T1, Epidermal growth factor receptor (Homo sapiens, UniProt P00533). As to conditions: A549, at 1 µM.
Series [3] concerns the target T1, Epidermal growth factor receptor. As to conditions: A549, at 1 µM. This is another data set of the same source.
Series [4] shares this target. The series is described as follows: Inhibition of human recombinant EGFR using Ulight-CAGAGAIETDKEYYTVKD as substrate after 15 mins by time-resolved fluorimetric analysis.
In series [5] the test system is NCI-H1975. The series is described as follows: Antiproliferative activity against gefitinib-resistant human NCI-H1975 cells expressing EGFR T790M mutant after 3 days by MTT assay. It is filed as functional, cell-based. The following applies: NCI-H1975, 72 h. Background: Tetrazolium assays rely on reduction of a dye to a coloured formazan, in cell work by metabolically active cells.

The nature of series [6]: Metabolic stability in rat plasma assessed as compound remaining at 1 uM after 24 hrs. The class given is ADME, cell-free. The following applies: read-out: Stability. In outline: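 Incubation of compound (1 μM) in 80% (v/v) rat plasma at 37 °C for 24 h; parent remaining determined by LC−UV and LC−ESI-MS, mean ± SD, n = 3.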
Series [7] is described as follows: Chemical stability of the compound in 0.01 M PBS buffer assessed as compound remaining at 1 uM after 24 hrs at pH 7.4. It is filed as physicochemical. The following applies: read-out: Stability. The method in brief: (§1)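 Buffer stability at pH 7.4 or pH 9.0, compound at 1 μM, 37 °C for 24 h; percentage of parent left measured by LC−UV and LC−ESI-MS, mean ± SD, n = 3.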

A short description of series [8]: Chemical stability of the compound assessed as compound remaining at 1 uM after 1 hr at pH 7.4 in the presence of DTT. It is filed as physicochemical. The following applies: buffer, read-out: Stability. The method in brief:
(§2)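 Test compound (1 μM) in PBS pH 7.4 with freshly prepared thiol (DTT, GSH, NAC or cysteamine, 2 mM), incubated 1 h at 37 °C; parent remaining quantified by LC−UV and LC−ESI-MS, mean ± SD, n = 3.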

Series [9] can be described thus: Drug degradation of the compound assessed as thiol-conjugate formation at 1 uM up to 24 hrs at pH 7.4 in the presence of GSH. It is filed as physicochemical. As to conditions: buffer, pH 7.4, 24 h. In outline: (§3)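 Conjugate formation checked by HPLC−UV and HPLC−ESI-MS after adding freshly prepared thiol (2 mM; cysteamine, NAC, DTT or reduced GSH) to PBS pH 7.4 holding compound at 1 μM, 37 °C; sampled up to 24 h.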

The nature of series [10]: Chemical stability of the compound in 0.01 M borate buffer assessed as compound remaining at 1 uM after 24 hrs at pH 9. It is filed as physicochemical. As to conditions: read-out: Stability. In outline:
as §1

The nature of series [11]: Chemical stability of the compound assessed as compound remaining at 1 uM after 1 hr at pH 7.4 in the presence of GSH. The following applies: buffer, read-out: Stability. It is filed as physicochemical. The method in brief: as §2
A short description of series [12]: Drug degradation of the compound assessed as thiol-conjugate formation at 1 uM up to 24 hrs at pH 7.4 in the presence of cysteamine. The class given is physicochemical. The following applies: buffer, pH 7.4, 24 h. The method in brief:
as §3

Series [13] is described as follows: Drug degradation of the compound assessed as thiol-conjugate formation at 1 uM up to 24 hrs at pH 7.4 in the presence of NAC. The class given is physicochemical. As to conditions: buffer, pH 7.4, 24 h. The method in brief:
as §3

For series [14], the system named is A549. Put plainly: Drug uptake in human A549 cells at 1 uM incubated for 1 hr measured 8 hrs post-wash out by LC-MS analysis. It is filed as ADME, cell-based. The following applies: a549, 1 h. In outline: (§4)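 A549 cells plated 24 h, then exposed 1 h at 37 °C to 1 μM compound (0.1% DMSO final), assayed immediately or 8 h after three washes with fresh medium. Ethanol extraction at 4 °C, extract dried, redissolved, quantified by LC−MS against 50 nM–5 μM calibration (LOQ 50 nM, LOD 20 nM).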

Series [15] can be described thus: Chemical stability of the compound assessed as compound remaining at 1 uM after 1 hr at pH 7.4 in the presence of NAC. It is filed as physicochemical. As to conditions: buffer, read-out: Stability. In outline: as §2
Series [16] concerns A549. The series is described as follows: Drug uptake in human A549 cells at 1 uM after 1 hr by LC-MS analysis. The class given is ADME, cell-based. The following applies: a549, 1 h. The method in brief:
as §4

Series [17] can be described thus: Chemical stability of the compound assessed as compound remaining at 1 uM after 1 hr at pH 7.4 in the presence of cysteamine. The class given is physicochemical. The following applies: buffer, read-out: Stability. The method in brief:
as §2

Series [18] has as its target T2, Receptor tyrosine-protein kinase erbB-2 (Homo sapiens, UniProt P04626). The series is described as follows: Inhibition of ErbB2 up to 10 uM by time-resolved fluorometry.
Series [19] is described as follows: Drug degradation of the compound assessed as thiol-conjugate formation at 1 uM up to 24 hrs at pH 7.4 in the presence of DTT. It is filed as physicochemical. As to conditions: buffer, pH 7.4, 24 h. In outline:
as §3

Series [20] has as its system A549. The series is described as follows: Prodrug conversion in human A549 cell lysate assessed as N-(4-(3-bromophenylamino)quinazolin-6-yl)acrylamide level at 10 uM after 1 hr by HPLC-HRMS analysis. The following applies: a549, 1 h. It is filed as ADME, cell-based. The method in brief: (§5)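 A549 cells grown 2 days, lysed by freeze/thaw; lysate pre-spiked with 2 mM cysteine, compound added from fresh DMSO stock to 10 μM final, 37 °C. Aliquots at 0, 1 and 4 h quenched with double volume acetonitrile, centrifuged, analysed by LC−HRMS in positive ion mode.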

Series [21] deals with A549. The series is described as follows: Drug metabolism in human A549 cell lysate assessed as N-(4-(3-bromophenylamino)quinazolin-6-yl)acrylamide-cysteine adduct level at 10 uM after 1 hr by HPLC-HRMS analysis. The class given is ADME, cell-based. The following applies: a549, 1 h. The method in brief:
as §5

Series [22] has as its target T2, Receptor tyrosine-protein kinase erbB-2. Put plainly: Inhibition of ErbB2 by time-resolved fluorometry.
For series [23], the target named is Epidermal growth factor receptor (Homo sapiens, UniProt P00533, T790M). Put plainly: (§6) Inhibition of EGFR T790M mutant autophosphorylation in human NCI-H1975 cells after 1 hr by Western blot analysis. The class given is cell-based. Background: Immunoblotting shows a protein as a band on a membrane.
Series [24] concerns Epidermal growth factor receptor (Homo sapiens), P00533 [T790M]. The description is as §6. It is filed as cell-based.
Chain of Epidermal growth factor receptor (Homo sapiens), P00533 [T790M] (P00533 whole entry T790M): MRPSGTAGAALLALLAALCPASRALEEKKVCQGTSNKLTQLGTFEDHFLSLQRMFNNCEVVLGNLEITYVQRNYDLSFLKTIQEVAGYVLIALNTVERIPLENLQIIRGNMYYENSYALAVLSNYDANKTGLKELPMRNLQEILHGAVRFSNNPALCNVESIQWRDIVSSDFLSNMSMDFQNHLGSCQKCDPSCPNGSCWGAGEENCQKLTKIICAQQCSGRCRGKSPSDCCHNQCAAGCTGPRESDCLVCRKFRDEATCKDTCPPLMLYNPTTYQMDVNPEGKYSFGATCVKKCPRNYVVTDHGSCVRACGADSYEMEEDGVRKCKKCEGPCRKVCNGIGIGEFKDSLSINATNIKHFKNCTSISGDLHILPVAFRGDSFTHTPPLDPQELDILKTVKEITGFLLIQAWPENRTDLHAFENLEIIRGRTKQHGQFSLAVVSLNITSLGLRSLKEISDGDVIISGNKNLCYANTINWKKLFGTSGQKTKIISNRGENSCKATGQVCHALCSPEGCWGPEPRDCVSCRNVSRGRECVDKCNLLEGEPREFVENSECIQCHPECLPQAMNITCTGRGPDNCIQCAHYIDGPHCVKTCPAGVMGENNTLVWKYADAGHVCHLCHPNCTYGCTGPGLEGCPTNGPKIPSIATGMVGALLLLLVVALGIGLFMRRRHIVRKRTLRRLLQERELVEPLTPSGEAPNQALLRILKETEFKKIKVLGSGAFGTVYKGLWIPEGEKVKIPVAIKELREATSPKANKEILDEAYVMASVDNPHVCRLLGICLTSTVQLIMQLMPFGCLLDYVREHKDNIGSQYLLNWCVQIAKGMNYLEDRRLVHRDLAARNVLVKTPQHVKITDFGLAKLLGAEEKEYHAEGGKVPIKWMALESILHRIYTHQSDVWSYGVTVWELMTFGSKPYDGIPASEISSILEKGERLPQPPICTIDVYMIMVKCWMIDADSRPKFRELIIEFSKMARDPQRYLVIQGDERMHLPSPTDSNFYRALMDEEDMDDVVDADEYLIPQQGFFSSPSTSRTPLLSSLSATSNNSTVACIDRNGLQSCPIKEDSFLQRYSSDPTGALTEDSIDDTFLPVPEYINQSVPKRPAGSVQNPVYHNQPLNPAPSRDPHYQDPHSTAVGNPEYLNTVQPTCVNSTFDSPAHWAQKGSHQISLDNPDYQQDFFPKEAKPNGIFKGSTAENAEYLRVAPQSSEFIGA

T2 sequence (P04626 whole entry): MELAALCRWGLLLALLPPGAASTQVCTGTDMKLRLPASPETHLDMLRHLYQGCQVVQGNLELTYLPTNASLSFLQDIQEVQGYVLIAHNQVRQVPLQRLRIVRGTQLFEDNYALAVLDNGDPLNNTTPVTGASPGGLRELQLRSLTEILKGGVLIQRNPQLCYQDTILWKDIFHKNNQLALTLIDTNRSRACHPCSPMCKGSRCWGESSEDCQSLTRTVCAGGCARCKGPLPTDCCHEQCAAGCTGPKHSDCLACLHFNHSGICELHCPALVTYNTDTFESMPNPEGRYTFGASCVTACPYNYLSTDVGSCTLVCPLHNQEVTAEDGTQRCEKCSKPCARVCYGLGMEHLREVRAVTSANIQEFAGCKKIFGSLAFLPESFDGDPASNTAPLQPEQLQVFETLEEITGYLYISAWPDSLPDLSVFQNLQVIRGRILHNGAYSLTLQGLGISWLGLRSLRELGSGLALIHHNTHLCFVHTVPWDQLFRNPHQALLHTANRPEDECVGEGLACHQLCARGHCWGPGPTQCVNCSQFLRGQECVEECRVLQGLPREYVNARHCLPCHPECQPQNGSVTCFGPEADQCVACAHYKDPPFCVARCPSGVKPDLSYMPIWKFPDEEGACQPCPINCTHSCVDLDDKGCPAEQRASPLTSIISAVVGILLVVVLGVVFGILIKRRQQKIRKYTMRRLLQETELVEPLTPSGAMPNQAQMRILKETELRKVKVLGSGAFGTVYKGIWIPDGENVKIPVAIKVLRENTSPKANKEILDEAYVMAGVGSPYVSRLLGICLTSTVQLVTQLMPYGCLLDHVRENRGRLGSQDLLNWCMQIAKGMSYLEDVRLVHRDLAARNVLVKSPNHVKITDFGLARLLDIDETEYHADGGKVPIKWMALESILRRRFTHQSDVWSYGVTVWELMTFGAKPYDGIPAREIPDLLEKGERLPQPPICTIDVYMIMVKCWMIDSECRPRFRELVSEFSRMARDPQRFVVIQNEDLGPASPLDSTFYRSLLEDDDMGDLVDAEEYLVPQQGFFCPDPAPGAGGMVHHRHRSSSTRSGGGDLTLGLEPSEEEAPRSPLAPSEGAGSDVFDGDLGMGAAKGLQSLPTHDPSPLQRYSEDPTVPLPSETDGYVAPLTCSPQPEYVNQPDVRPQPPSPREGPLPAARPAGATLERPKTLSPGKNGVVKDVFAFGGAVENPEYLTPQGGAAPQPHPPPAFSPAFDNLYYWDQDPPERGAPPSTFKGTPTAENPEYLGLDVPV
T1 sequence (P00533 whole entry): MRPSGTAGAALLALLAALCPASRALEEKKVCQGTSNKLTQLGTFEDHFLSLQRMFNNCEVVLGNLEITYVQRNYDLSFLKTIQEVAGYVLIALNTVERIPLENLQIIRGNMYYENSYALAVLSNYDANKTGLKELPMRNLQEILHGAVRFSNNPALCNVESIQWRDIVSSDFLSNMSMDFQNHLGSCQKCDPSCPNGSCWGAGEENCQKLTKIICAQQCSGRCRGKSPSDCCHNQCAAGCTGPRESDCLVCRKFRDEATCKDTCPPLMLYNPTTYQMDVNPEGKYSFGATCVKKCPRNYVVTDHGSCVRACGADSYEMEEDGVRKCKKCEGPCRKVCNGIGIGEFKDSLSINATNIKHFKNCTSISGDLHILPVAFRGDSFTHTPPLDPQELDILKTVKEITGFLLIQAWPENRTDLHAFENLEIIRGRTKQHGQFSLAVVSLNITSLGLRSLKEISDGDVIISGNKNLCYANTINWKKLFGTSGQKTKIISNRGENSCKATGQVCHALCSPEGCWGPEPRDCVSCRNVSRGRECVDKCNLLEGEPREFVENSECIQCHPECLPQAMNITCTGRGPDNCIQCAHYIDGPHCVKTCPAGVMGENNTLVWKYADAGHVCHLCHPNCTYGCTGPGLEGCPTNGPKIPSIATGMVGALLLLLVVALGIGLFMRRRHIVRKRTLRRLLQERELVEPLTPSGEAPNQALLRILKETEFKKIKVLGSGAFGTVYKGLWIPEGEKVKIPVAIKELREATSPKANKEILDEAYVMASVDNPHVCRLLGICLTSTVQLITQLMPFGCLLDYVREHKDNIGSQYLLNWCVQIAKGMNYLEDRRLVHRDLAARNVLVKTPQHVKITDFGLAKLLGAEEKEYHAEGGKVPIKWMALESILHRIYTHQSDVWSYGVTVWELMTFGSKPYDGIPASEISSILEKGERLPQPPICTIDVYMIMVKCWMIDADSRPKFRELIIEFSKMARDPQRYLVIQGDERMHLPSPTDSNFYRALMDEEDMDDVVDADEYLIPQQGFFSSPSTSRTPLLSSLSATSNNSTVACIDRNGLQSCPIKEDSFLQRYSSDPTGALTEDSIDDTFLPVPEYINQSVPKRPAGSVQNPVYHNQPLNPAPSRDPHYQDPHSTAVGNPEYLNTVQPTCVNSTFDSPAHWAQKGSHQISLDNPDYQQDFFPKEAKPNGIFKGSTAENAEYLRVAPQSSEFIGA
Chain of Epidermal growth factor receptor (Homo sapiens, UniProt P00533, T790M) (P00533 whole entry T790M): as the sequence (P00533 whole entry T790M) above

On to `CCOc1cc2ncnc(Nc3ccc(F)c(Cl)c3)c2cc1NC(=O)CCN(C)C`, for which the “Ratio IC50” value in [1] is given as 3. Besides, the inhibition was determined as 98% in [2] and 100% in series [3]. Besides, the figures for the negative logarithm of the IC50 (pIC50) in series [4] and in [5] were 9.57 and 5.66, respectively.

As to `CCOc1cc2ncc(C#N)c(Nc3ccc(F)c(Cl)c3)c2cc1NC(=O)CCN1CCOCC1`, the inhibition in series [2] came out at 86%; in series [3] it was 48%. Also, the negative logarithm of the IC50 (pIC50) in series [4] is 8.69; in series [5] it was 5.41.

Turning to `C=CC(=O)Nc1ccc2ncnc(Nc3cccc(Br)c3)c2c1`, the results for the remaining at 24 h, 1 µM in [6], in series [7] and in series [10] were 21.8%, 102% and 105%, respectively. Also, the remaining at 1 h, 1 µM in series [8] amounted to 100%; in series [11] it was 63.8%; in series [15], 85.6%; in [17], 20.1%. The Drug degradation entry in series [9], in series [12] and in [13] was “Active” in each case. For the same molecule, the Drug uptake entry in series [14] and in [16] was “Not Active” each time.

Regarding `O=C(CCN1CCOCC1)Nc1ccc2ncnc(Nc3cccc(Br)c3)c2c1`, the inhibition was determined as 98% in [2] and 91% in [3]. In addition, the pIC50 was 9.29 in [4] and under 4.70 in series [5].

In the case of `CN(C)CCC(=O)Nc1ccc2ncnc(Nc3cccc(Br)c3)c2c1`, the remaining at 24 h, 1 µM is 98.7% in [6], 97.5% in series [7] and 77% in [10]. In addition, the remaining at 1 h, 1 µM in [8] turned out to be 99.2%; in [11], 101%; in series [15], 100%; in series [17] it was 100%. Also, the Drug degradation entry in series [9], in [12], in series [19] and in series [13] was “Not Active” in each case. Besides, the inhibition result in [18] is “inactive”. The Drug metabolism result in series [20] and in series [21] was “Active” throughout. Further, the values for the Drug uptake entry in [14] and in series [16] were “Not Active” and 0.05 nmol/mg, respectively.

For the molecule `CCOc1cc2ncc(C#N)c(Nc3ccc(F)c(Cl)c3)c2cc1NC(=O)CCN1CCCCC1`, the inhibition was 92% in series [2] and 82% in [3]. Also, the pIC50 in series [4] was 8.66; in series [5] it was 5.56.

In the case of `CCOc1cc2ncc(C#N)c(Nc3ccc(OCc4ccccn4)c(Cl)c3)c2cc1NC(=O)CCN(C)C`, the pIC50 in series [22] is 6.01; in series [4], 7.90; in [5] it was 5.69. Further, the values for the inhibition in [2] and in [3] were 61% and 59%, respectively.

Regarding `O=C(CCN1CCCCC1)Nc1ccc2ncnc(Nc3cccc(Br)c3)c2c1`, the inhibition was determined as 95% in series [2] and 93% in series [3]. In addition, the pIC50 in series [4] was 9.57; in [5], 5.18.

As to `CCOc1cc2ncc(C#N)c(Nc3ccc(OCc4ccccn4)c(Cl)c3)c2cc1NC(=O)CCN1CCCCC1`, the “Ratio IC50” value in series [1] turned out to be 11. Moreover, the negative-log IC50 (pIC50) was 6.82 in [23], 6.01 in series [22], 7.61 in series [4] and 6.15 in [5]. For the same molecule, the results for the inhibition entry in [24], in series [2] and in series [3] were “Dose-dependent effect”, 71% and 58%, respectively.

For `Nc1ccc2ncnc(Nc3cccc(Br)c3)c2c1`, the results for the Drug uptake result in series [14] and in series [16] were “Not Active” and 0.105 nmol/mg, respectively.

Regarding `CCOc1cc2ncnc(Nc3ccc(F)c(Cl)c3)c2cc1NC(=O)CCN1CCCCC1`, in [1], the “Ratio IC50” value is listed as 3. Further, the results for the inhibition in series [2] and in series [3] were 98% and 92%, respectively. Besides, the negative-log IC50 (pIC50) is 9.29 in series [4] and 5.79 in series [5].

`CCOc1cc2ncc(C#N)c(Nc3ccc(OCc4ccccn4)c(Cl)c3)c2cc1NC(=O)CCN1CCOCC1`: the inhibition came to 48% in series [2] and 39% in series [3]. The pIC50 in series [4] is 7.43; in series [5] it was 5.56.

Regarding `CN(C)CCC(=O)N(C)c1ccc2ncnc(Nc3cccc(Br)c3)c2c1`, the results for the inhibition in series [2] and in series [3] were 47% and 10%, respectively. Also, the values for the negative-log IC50 (pIC50) in series [4] and in series [5] were 7.76 and 4.87, respectively.

As to `CCOc1cc2ncc(C#N)c(Nc3ccc(F)c(Cl)c3)c2cc1NC(=O)CCN(C)C`, the inhibition in [2] was 88%; in [3] it was 67%. For the same molecule, the negative logarithm of the IC50 (pIC50) in series [4] is 9.17; in series [5] it was 5.63.

For `CCOc1cc2ncnc(Nc3ccc(F)c(Cl)c3)c2cc1NC(=O)CCN1CCOCC1`, the “Ratio IC50” value in series [1] is recorded as 3. Also, the inhibition in [2] and in [3] was 97% throughout. In addition, the pIC50 was 9.54 in [4] and 5.68 in series [5].

On to `C=CC(=O)Nc1cc2c(Nc3ccc(F)c(Cl)c3)ncnc2cc1OCC`, for which the inhibition was 96% in series [2] and 99% in [3]. The pIC50 is 9.74 in series [4] and 5.79 in series [5].

Regarding `C=CC(=O)Nc1cc2c(Nc3ccc(F)c(Cl)c3)c(C#N)cnc2cc1OCC`, the inhibition in series [2] is 92%; in series [3], 33%. Besides, the negative logarithm of the IC50 (pIC50) is 8.84 in [4] and 5.45 in series [5].

What is called inhibition is the change of the read-out against control, counted positive when it falls. One may read the pIC50 as the IC50 on a negative log10 scale, so that one unit is a factor of ten.

(Values after ChEMBL document CHEMBL2029270, “Irreversible inhibition of epidermal growth factor receptor activity by 3-aminopropanamides” (J Med Chem, 2012).)
